ChEMBL document CHEMBL4190280, “Topological pattern for the search of new active drugs against methicillin resistant Staphylococcus aureus” (2017)
Values after ≈ are worked out from the molar mass of the structure shown.

Experiments:
Staphylococcus aureus [1] = assay: Bactericidal activity against methicillin-resistant Staphylococcus aureus subsp. aureus Rosenbach 1884; format: functional
Outline: (§1)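 In vitro testing against MRSA by standard techniques, following the Spanish Society of Clinical Microbiology and Infectious Diseases (SEIMC) recommended protocol. MIC and MBC were determined, with concentrations compared in double (twofold) dilution steps.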

Staphylococcus aureus [2] = assay: Antibacterial activity against methicillin-resistant Staphylococcus aureus subsp. aureus Rosenbach 1884; format: functional; outline: as §1

## O=C(O)c1cn(C2CC2)c2cc(Cl)c(F)cc2c1=O
Staphylococcus aureus [1]
  MBC: 512 µg/mL (≈ 1820 µM)
Staphylococcus aureus [2]
  MIC: 32 µg/mL (≈ 114 µM)

## O=C(O)c1cn(C2CC2)c2cc(F)c(F)cc2c1=O
Staphylococcus aureus [1]
  MBC: > 512 µg/mL
Staphylococcus aureus [2]
  MIC: 64 µg/mL (≈ 241 µM)

## COc1cc2c(cc1OC)CN(c1cc3c(cc1F)c(=O)c(C(=O)O)cn3C1CC1)CC2
Staphylococcus aureus [1]
  MBC: 128 µg/mL (≈ 292 µM)
Staphylococcus aureus [2]
  MIC: 1 µg/mL (≈ 2.28 µM)

## CN(Cc1cccc2ccccc12)c1cc2c(cc1F)c(=O)c(C(=O)O)cn2C1CC1
Staphylococcus aureus [1]
  MBC: 128 µg/mL (≈ 307 µM)
Staphylococcus aureus [2]
  MIC: 1 µg/mL (≈ 2.4 µM)

## Cc1nccn1-c1cc2c(cc1F)c(=O)c(C(=O)O)cn2C1CC1
Staphylococcus aureus [1]
  MBC: > 512 µg/mL
Staphylococcus aureus [2]
  MIC: 32 µg/mL (≈ 97.8 µM)

## O=C(O)c1cn(C2CC2)c2cc(N3CCNCC3)c(F)cc2c1=O [CIPROFLOXACIN]
Staphylococcus aureus [1]
  MBC: 256 µg/mL (≈ 773 µM)
Staphylococcus aureus [2]
  MIC: 0.5 µg/mL (≈ 1.51 µM)

## CC1(C)[C@H](C(=O)O[C@H](C#N)c2cccc(Oc3ccccc3)c2)[C@@H]1/C=C(\Cl)C(F)(F)F [GAMMA-CYHALOTHRIN]
Staphylococcus aureus [1]
  MBC: > 512 µg/mL
Staphylococcus aureus [2]
  MIC: > 512 µg/mL

## Nc1nnc(-c2cccc(Cl)c2Cl)c(N)n1 [LAMOTRIGINE]
Staphylococcus aureus [1]
  MBC: > 512 µg/mL
Staphylococcus aureus [2]
  MIC: > 512 µg/mL

## CO[C@@]12[C@H](COC(N)=O)C3=C(C(=O)C(C)=C(N)C3=O)N1C[C@@H]1N[C@@H]12 [MITOMYCIN]
Staphylococcus aureus [1]
  MBC: 4 µg/mL (≈ 12 µM)
Staphylococcus aureus [2]
  MIC: 0.5 µg/mL (≈ 1.5 µM)
